Test results taken from ChEMBL document CHEMBL4371074, “Discovery of Selective Matriptase and Hepsin Serine Protease Inhibitors: Useful Chemical Tools for Cancer Cell Biology” (J Med Chem, 2019).
Calls of active or inactive are those of the source. No cut-off for these calls is given here.

How the values were obtained:
[1] = biological target: T1, Suppressor of tumorigenicity 14 protein (Homo sapiens, UniProt Q9Y5Y6); test: Inhibition of recombinant human N-terminal His6-tagged matriptase catalytic domain expressed in Escherichia coli preincubated for 30 mins followed by Boc-QAR-AMC substrate addition and measured for 1 hr by fluorescence assay; settings: read-out: Ki(app)
T1 sequence (Q9Y5Y6 whole entry): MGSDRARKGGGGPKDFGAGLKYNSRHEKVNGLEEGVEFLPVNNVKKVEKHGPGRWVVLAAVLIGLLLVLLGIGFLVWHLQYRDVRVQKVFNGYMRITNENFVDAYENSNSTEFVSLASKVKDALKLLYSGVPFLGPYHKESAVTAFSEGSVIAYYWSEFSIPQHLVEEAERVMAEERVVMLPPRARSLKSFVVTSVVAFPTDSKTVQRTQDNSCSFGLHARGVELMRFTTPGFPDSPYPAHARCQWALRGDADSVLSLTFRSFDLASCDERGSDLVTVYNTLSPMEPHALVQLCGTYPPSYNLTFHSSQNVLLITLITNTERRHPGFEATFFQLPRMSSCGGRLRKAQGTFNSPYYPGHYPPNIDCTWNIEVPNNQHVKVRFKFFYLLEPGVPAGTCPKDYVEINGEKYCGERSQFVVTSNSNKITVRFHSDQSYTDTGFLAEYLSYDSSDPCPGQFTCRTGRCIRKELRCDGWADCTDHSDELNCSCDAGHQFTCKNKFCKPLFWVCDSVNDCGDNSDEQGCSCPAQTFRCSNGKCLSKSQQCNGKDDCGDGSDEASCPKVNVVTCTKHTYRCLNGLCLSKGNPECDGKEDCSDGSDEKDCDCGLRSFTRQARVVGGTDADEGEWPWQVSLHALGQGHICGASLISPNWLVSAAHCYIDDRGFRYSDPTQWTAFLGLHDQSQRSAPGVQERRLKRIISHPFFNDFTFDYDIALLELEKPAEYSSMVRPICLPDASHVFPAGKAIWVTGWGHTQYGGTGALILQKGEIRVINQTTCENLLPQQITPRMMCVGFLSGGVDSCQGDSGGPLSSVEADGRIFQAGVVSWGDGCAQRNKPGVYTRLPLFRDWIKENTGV
Outline: (§1)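 HGFA was at 7.5 nM with Boc-QLR-AMC (Km 37 µM). Matriptase was at 0.2 nM and hepsin at 0.3 nM, both with Boc-QAR-AMC (Km 93 and 156 µM). Hepsin was pre-activated for 24 h at 37°C. Eleven inhibitor concentrations (0-20 µM, 2% DMSO) were given 30 min RT before substrate at Km. Fluorescence was read at ex 380/em 460 nm. IC50 came from a four-parameter fit, mean of three experiments.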

Serine protease hepsin [2] = biological target: T2, Serine protease hepsin (Homo sapiens, UniProt P05981); test: Inhibition of recombinant human C-terminal His10-tagged hepsin catalytic domain preincubated for 30 mins followed by Boc-QAR-AMC substrate addition and measured for 1 hr by fluorescence assay; settings: read-out: Ki(app); outline: as §1
[3] = biological target: T3, Hepatocyte growth factor activator serine protease (Homo sapiens, UniProt Q04756); test: Inhibition of HGFA catalytic domain (unknown origin) preincubated for 30 mins followed by Boc-QLR-AMC substrate addition and measured for 1 hr by fluorescence assay; settings: read-out: Ki(app)
T3 sequence (Q04756 whole entry): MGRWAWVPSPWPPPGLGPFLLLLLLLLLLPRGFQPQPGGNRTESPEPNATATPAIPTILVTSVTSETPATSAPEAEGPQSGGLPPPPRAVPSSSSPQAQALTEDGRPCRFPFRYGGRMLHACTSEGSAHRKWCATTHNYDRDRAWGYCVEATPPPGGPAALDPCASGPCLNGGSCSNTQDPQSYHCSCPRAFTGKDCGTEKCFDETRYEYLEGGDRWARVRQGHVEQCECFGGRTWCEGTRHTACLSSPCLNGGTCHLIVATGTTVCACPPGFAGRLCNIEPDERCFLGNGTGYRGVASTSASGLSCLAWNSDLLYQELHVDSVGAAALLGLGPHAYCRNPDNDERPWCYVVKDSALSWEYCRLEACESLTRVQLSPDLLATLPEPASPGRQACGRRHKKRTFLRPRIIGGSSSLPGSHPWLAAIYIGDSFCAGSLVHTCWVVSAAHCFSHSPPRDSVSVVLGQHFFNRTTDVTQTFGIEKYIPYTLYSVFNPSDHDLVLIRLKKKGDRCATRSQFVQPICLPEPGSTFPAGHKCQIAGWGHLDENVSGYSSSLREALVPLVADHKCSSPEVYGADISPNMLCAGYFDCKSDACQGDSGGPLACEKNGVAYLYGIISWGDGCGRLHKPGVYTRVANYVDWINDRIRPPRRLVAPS

Homo sapiens [4] = species: Homo sapiens; test: Selectivity ratio of Ki(app) for recombinant human C-terminal His10-tagged hepsin catalytic domain to Ki(app) for recombinant human N-terminal His6-tagged matriptase catalytic domain expressed in Escherichia coli
Homo sapiens [5] = species: Homo sapiens; test: Selectivity ratio of Ki(app) for recombinant human N-terminal His6-tagged matriptase catalytic domain expressed in Escherichia coli to Ki(app) for recombinant human C-terminal His10-tagged hepsin catalytic domain
Serine protease hepsin [6] = biological target: T2, Serine protease hepsin; test: Inhibition of hepsin (unknown origin) expressed in MCF10A cells assessed as reduction in desmosomal cadherin desmoglein 2 loss at 1 uM after 45 mins by Hoechst 33258 staining based immunofluorescence microscopic method; format: cell-based
Outline: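 MCF10A-Indu20-hepsin cells were grown as 2D monolayers on coverslips, with or without doxycycline induction, and pretreated with inhibitor at 1 µM. They were fixed and permeabilized in ice-cold methanol for 5 min and blocked in 0.1% BSA/PBS for 30 min. Staining used anti-desmoglein 2 and anti-hepsin, then Alexa secondaries for 45 min RT, with Hoechst nuclei. Confocal images were scored; cells with pericellular desmoglein 2 on at least two sides counted positive.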

Serine protease hepsin [7] = biological target: T2, Serine protease hepsin; test: Inhibition of hepsin (unknown origin) expressed in MCF10A cells preincubated for 30 mins followed by Boc-QRR-AMC substrate addition and measured for 1 hr by fluorescence assay

| SMILES | Ki [1] | Ki (Serine protease hepsin [2]) | Ki [3] | Ratio Ki(app) (Homo sapiens [5]) | Ratio Ki(app) (Homo sapiens [4]) | inhibition (Serine protease hepsin [6]) | IC50 (Serine protease hepsin [7]) |
| --- | --- | --- | --- | --- | --- | --- | --- |
| N=C(N)NCCC[C@H](NC(=O)[C@H](Cc1c[nH]c2ccccc12)NC(=O)OCC1c2ccccc2-c2ccccc21)C(=O)c1nc2ccccc2s1 | 294 nM | 302 nM | 3.2 µM | 1 | 1 |  |  |
| N=C(N)NCCC[C@H](NC(=O)CNC(=O)OCC1c2ccccc2-c2ccccc21)C(=O)c1nc2ccccc2s1 |  |  | 9.37 µM |  | 6390 | inactive | > 10000 nM |
| CC(C)C[C@H](NC(=O)OCC1c2ccccc2-c2ccccc21)C(=O)N[C@@H](CCCNC(=N)N)C(=O)c1nc2ccccc2s1 | 253 nM | 67 nM | 0.468 µM | 3.8 |  |  |  |
| N=C(N)NCCC[C@H](NC(=O)[C@H](CC(=O)O)NC(=O)OCC1c2ccccc2-c2ccccc21)C(=O)c1nc2ccccc2s1 | 294 nM | 98 nM | > 10 µM | 3 |  |  |  |
| N=C(N)NCCC[C@H](NC(=O)[C@H](Cc1ccc(O)cc1)NC(=O)OCC1c2ccccc2-c2ccccc21)C(=O)c1nc2ccccc2s1 | 25 nM | 256 nM | 2.96 µM |  | 10 |  |  |
| N=C(N)NCCC[C@H](NC(=O)[C@H](CCC(N)=O)NC(=O)OCC1c2ccccc2-c2ccccc21)C(=O)c1nc2ccccc2s1 | 0.65 nM | 116 nM | 6.83 µM |  | 179 |  |  |
| N=C(N)NCCC[C@H](NC(=O)OCC1c2ccccc2-c2ccccc21)C(=O)N[C@@H](CCCNC(=N)N)C(=O)c1nc2ccccc2s1 | 3.9 nM | 102 nM | 8.63 µM |  | 26 |  |  |
| N=C(N)NCCC[C@H](NC(=O)[C@H](CO)NC(=O)OCC1c2ccccc2-c2ccccc21)C(=O)c1nc2ccccc2s1 | 4.9 nM | 555 nM | > 10 µM |  | 113 |  |  |
| C[C@H](NC(=O)OCC1c2ccccc2-c2ccccc21)C(=O)N[C@@H](CCCNC(=N)N)C(=O)c1nc2ccccc2s1 | 0.36 nM | 240 nM | 7.98 µM |  | 667 |  |  |
| CC(C)[C@H](NC(=O)OCC1c2ccccc2-c2ccccc21)C(=O)N[C@@H](CCCNC(=N)N)C(=O)c1nc2ccccc2s1 | 18 nM | 125 nM | 4.63 µM |  | 6.9 |  |  |

Continued, in another order:

| Ki [1] | Ki (Serine protease hepsin [2]) | Ki [3] | Ratio Ki(app) (Homo sapiens [5]) | SMILES | Ratio Ki(app) (Homo sapiens [4]) | inhibition (Serine protease hepsin [6]) | IC50 (Serine protease hepsin [7]) |
| --- | --- | --- | --- | --- | --- | --- | --- |
| 0.22 nM | 104 nM | > 10 µM |  | N=C(N)NCCC[C@H](NC(=O)[C@H](CCCCN)NC(=O)OCC1c2ccccc2-c2ccccc21)C(=O)c1nc2ccccc2s1 | 473 |  |  |
|  |  |  | 6.1 | CC(=O)N[C@@H](CCCCN)C(=O)N[C@@H](CCC(N)=O)C(=O)N[C@@H](CC(C)C)C(=O)N[C@@H](CCCNC(=N)N)C(=O)c1nc2ccccc2s1 |  |  |  |
|  |  | 4.77 µM | 62 | N=C(N)NCCC[C@H](NC(=O)[C@H](CC(N)=O)NC(=O)OCC1c2ccccc2-c2ccccc21)C(=O)c1nc2ccccc2s1 |  | Active | 92 nM |
| 486 nM | 228 nM | 4.3 µM | 2.1 | CC[C@H](C)[C@H](NC(=O)OCC1c2ccccc2-c2ccccc21)C(=O)N[C@@H](CCCNC(=N)N)C(=O)c1nc2ccccc2s1 |  |  |  |
| 5.4 nM | 227 nM |  |  | CSCC[C@H](NC(=O)OCC1c2ccccc2-c2ccccc21)C(=O)N[C@@H](CCCNC(=N)N)C(=O)c1nc2ccccc2s1 |  |  |  |
| 0.5 nM | 391 nM | > 10 µM |  | N=C(N)NCCC[C@H](NC(=O)[C@@H]1CCCN1C(=O)OCC1c2ccccc2-c2ccccc21)C(=O)c1nc2ccccc2s1 | 782 |  |  |
| 188 nM | 764 nM |  |  | N=C(N)NCCC[C@H](NC(=O)[C@H](Cc1ccccc1)NC(=O)OCC1c2ccccc2-c2ccccc21)C(=O)c1nc2ccccc2s1 | 4 |  |  |
| 271 nM | 180 nM | > 10 µM | 1.5 | C[C@@H](O)[C@H](NC(=O)OCC1c2ccccc2-c2ccccc21)C(=O)N[C@@H](CCCNC(=N)N)C(=O)c1nc2ccccc2s1 |  |  |  |
| 3.1 nM |  |  | 19 | CC(=O)N[C@@H](CO)C(=O)N[C@@H](CCCCN)C(=O)N[C@@H](CC(C)C)C(=O)N[C@@H](CCCNC(=N)N)C(=O)c1nc2ccccc2s1 |  |  |  |
| 7.2 nM | 372 nM | > 10 µM |  | N=C(N)NCCC[C@H](NC(=O)[C@H](CCC(=O)O)NC(=O)OCC1c2ccccc2-c2ccccc21)C(=O)c1nc2ccccc2s1 | 52 |  |  |
| 11 nM | 226 nM | 6.12 µM |  | N=C(N)NCCC[C@H](NC(=O)[C@H](Cc1cnc[nH]1)NC(=O)OCC1c2ccccc2-c2ccccc21)C(=O)c1nc2ccccc2s1 | 21 |  |  |
